In brackets after ≈: the same amount, converted by molar mass.
Legend:
Escherichia coli [1] = test: Antibacterial activity against fluoroquinolone resistant Escherichia coli SKM18 by CLSI M100-S17 protocol based method; format: functional
Escherichia coli [2] = test: Antibacterial activity against wild type Escherichia coli ATCC 25922 by CLSI M100-S17 protocol based method; format: functional
Escherichia coli [3] = test: Antibacterial activity against quinolone resistance Escherichia coli isolate ELZ4251 harboring gyrA/parC mutant by CLSI M100-S17 protocol based method; format: functional
Acinetobacter baumannii [4] = test: Antibacterial activity against wild type Acinetobacter baumannii ATCC BAA-747 by CLSI M100-S17 protocol based method; format: functional
Acinetobacter baumannii [5] = test: Antibacterial activity against fluoroquinolone resistant Acinetobacter baumannii isolate MMX2240 by CLSI M100-S17 protocol based method; format: functional
Klebsiella pneumoniae = test: Antibacterial activity against wild type Klebsiella pneumoniae ATCC 35657 by CLSI M100-S17 protocol based method; format: functional
Escherichia coli [6] = test: Antibacterial activity against wild type Escherichia coli ATCC 25922 in presence of HSA by CLSI M100-S17 protocol based method; format: functional
Escherichia coli [7] = test: Selectivity ratio of MIC for wild type Escherichia coli ATCC 25922 in presence of HSA to MIC for wild type Escherichia coli ATCC 25922; format: functional
Mus musculus [8] = test: Terminal half life in CD1 mouse plasma at 10 mg/kg, iv by LC-MS/MS analysis; format: ADME, organism-based; details: in vivo
Mus musculus [9] = test: AUC (0 to 24 hrs) in CD1 mouse plasma at 10 mg/kg, iv by LC-MS/MS analysis; format: ADME, organism-based; set-up: time < 24 hr, dose 10 mg/kg, route intravenous; details: in vivo
Method in brief: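 CD-1 mice given a single 10 mg/kg iv dose (n = 3), in either 10% DMSO plus 1% Tween 80 in pH 8.0 phosphate buffer or 20% (2-hydroxypropyl)-β-cyclodextrin in pH 4.0 citrate buffer; plasma exposure measured.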

Mus musculus [10] = test: Volume of distribution at steady state in CD1 mouse plasma at 10 mg/kg, iv by LC-MS/MS analysis; format: ADME, organism-based; details: in vivo
[11] = Oral bioavailability in CD1 mouse plasma by LC-MS/MS analysis; format: ADME, organism-based
[12] = Fraction unbound in mouse plasma at 1 uM by equilibrium dialysis method; format: ADME, cell-free
Escherichia coli [13] = test: Antibacterial activity against Escherichia coli infected in cyclophosphamide treated neutropenic CD1 mouse septicemia model assessed as mouse survival at 20 mg/kg, iv dosed at 1 hr post infection followed by redosing at 5 hrs post infection measured at 96 hrs post infection relative to control; format: functional
Method in brief: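 Female CD-1 mice were made neutropenic with cyclophosphamide ip, 150 mg/kg on day −4 and 100 mg/kg on day −1. […] Compound was given iv in 3% DMSO/saline at 1 and 5 h postinfection, n = 6 per group. Percent survival was scored at 96 h postinfection.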

Escherichia coli [14] = test: Antibacterial activity against quinolone resistant Escherichia coli by broth microdilution method; format: functional; details: Escherichia coli; for MIC: read-out: MIC
Method in brief: (§1)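 MICs were determined by CLSI broth methods, except that organisms were grown in brain–heart–infusion medium. The panel comprised wild-type and resistant E. coli and A. baumannii strains, including 12 strains whose details are given by reference.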

Escherichia coli [15] = test: Antibacterial activity against wild type Escherichia coli by broth microdilution method; format: functional; method in brief: as §1
Escherichia coli [16] = test: Antibacterial activity against beta-lactam resistant Escherichia coli by broth microdilution method; format: functional; details: Escherichia coli; for MIC: read-out: MIC; method in brief: as §1
Escherichia coli [17] = test: Antibacterial activity against aminoglycoside resistant Escherichia coli by broth microdilution method; format: functional; details: Escherichia coli; for MIC: read-out: MIC; method in brief: as §1
Escherichia coli [18] = test: Antibacterial activity against multidrug resistant Escherichia coli by broth microdilution method; format: functional; details: Escherichia coli; for MIC: read-out: MIC; method in brief: as §1
Acinetobacter baumannii [19] = test: Antibacterial activity against wild type Acinetobacter baumannii by broth microdilution method; format: functional; method in brief: as §1
Acinetobacter baumannii [20] = test: Antibacterial activity against aminoglycoside resistant Acinetobacter baumannii by broth microdilution method; format: functional; details: Acinetobacter baumannii; method in brief: as §1
Acinetobacter baumannii [21] = test: Antibacterial activity against quinolone resistant Acinetobacter baumannii by broth microdilution method; format: functional; details: Acinetobacter baumannii; method in brief: as §1
Acinetobacter baumannii [22] = test: Antibacterial activity against beta-lactam resistant Acinetobacter baumannii by broth microdilution method; format: functional; details: Acinetobacter baumannii; method in brief: as §1
Acinetobacter baumannii [23] = test: Antibacterial activity against carbapenem resistant Acinetobacter baumannii by broth microdilution method; format: functional; details: Acinetobacter baumannii; method in brief: as §1
Acinetobacter baumannii [24] = test: Antibacterial activity against multidrug resistant Acinetobacter baumannii by broth microdilution method; format: functional; details: Acinetobacter baumannii; method in brief: as §1
[25] = Inhibition of His tagged Escherichia coli ATCC 25922 DNA gyrase A expressed in Escherichia coli BL21 (DE3) pLysS cells assessed as reduction in enzyme-mediated supercoiling of relaxed plasmid DNA pNO1 after 30 mins in presence of biotinylated TFO1 by fluorescence assay
Escherichia coli [26] = test: Bactericidal activity against wild type Escherichia coli ATCC 25922 assessed as reduction of bacterial load after 24 hrs by time kill assay; format: functional, organism-based
Acinetobacter baumannii [27] = test: Bactericidal activity against wild type Acinetobacter baumannii ATCC BAA-747 assessed as reduction of bacterial load after 24 hrs by time kill assay; format: functional, organism-based

## CC(C)NCc1cc2cc3c(cc2n1C)CCCc1c-3[nH]c(=O)c(C(=O)O)c1O
Escherichia coli [1]
  MIC: 0.39 µg/mL (≈ 0.986 µM)
Escherichia coli [2]
  MIC: 0.78 µg/mL (≈ 1.97 µM)
Escherichia coli [3]
  MIC: 1.6 µg/mL (≈ 4.05 µM)
Acinetobacter baumannii [4]
  MIC: 0.78 µg/mL (≈ 1.97 µM)
Acinetobacter baumannii [5]
  MIC: 0.78 µg/mL (≈ 1.97 µM)
Klebsiella pneumoniae
  MIC: 0.78 µg/mL (≈ 1.97 µM)
Escherichia coli [6]
  MIC: 3.1 µg/mL
Escherichia coli [7]
  Ratio: 4 - 16
Mus musculus [8]
  beta t1/2: 11 h
Mus musculus [9]
  AUC: 1810 ng·h/mL
Mus musculus [10]
  Vdss: 69 L/kg
[11]
  bioavailability: 44%
[12]
  Fu: 0.16
Escherichia coli [13]
  survival at 20 mg/kg: 83%
Escherichia coli [14]
  MIC50: 0.5 µg/mL (≈ 1.26 µM)
  MIC90: 1 µg/mL (≈ 2.53 µM)
  MIC: 0.25 to 1 µg/mL (≈ 0.632 to 2.53 µM)
Escherichia coli [15]
  MIC50: 0.5 µg/mL (≈ 1.26 µM)
  MIC90: 1 µg/mL (≈ 2.53 µM)
Escherichia coli [16]
  MIC50: 0.5 µg/mL (≈ 1.26 µM)
  MIC90: 1 µg/mL (≈ 2.53 µM)
  MIC: 0.25 to 1 µg/mL (≈ 0.632 to 2.53 µM)
Escherichia coli [17]
  MIC50: 0.5 µg/mL (≈ 1.26 µM)
  MIC90: 1 µg/mL (≈ 2.53 µM)
  MIC: 0.25 to 1 µg/mL (≈ 0.632 to 2.53 µM)
Escherichia coli [18]
  MIC50: 0.5 µg/mL (≈ 1.26 µM)
  MIC90: 1 µg/mL (≈ 2.53 µM)
  MIC: 0.25 to 1 µg/mL (≈ 0.632 to 2.53 µM)
Acinetobacter baumannii [19]
  MIC50: 2 µg/mL (≈ 5.06 µM)
  MIC90: 16 µg/mL (≈ 40.5 µM)
Acinetobacter baumannii [20]
  MIC50: 2 µg/mL (≈ 5.06 µM)
  MIC90: 16 µg/mL (≈ 40.5 µM)
Acinetobacter baumannii [20]; read-out: MIC
  MIC: 0.25 to 32 µg/mL (≈ 0.632 to 80.9 µM)
Acinetobacter baumannii [21]
  MIC50: 2 µg/mL (≈ 5.06 µM)
  MIC90: 16 µg/mL (≈ 40.5 µM)
Acinetobacter baumannii [21]; read-out: MIC
  MIC: 0.25 to 32 µg/mL (≈ 0.632 to 80.9 µM)
Acinetobacter baumannii [22]
  MIC50: 2 µg/mL (≈ 5.06 µM)
  MIC90: 16 µg/mL (≈ 40.5 µM)
Acinetobacter baumannii [22]; read-out: MIC
  MIC: 0.25 to 32 µg/mL (≈ 0.632 to 80.9 µM)
Acinetobacter baumannii [23]
  MIC50: 2 µg/mL (≈ 5.06 µM)
  MIC90: 16 µg/mL (≈ 40.5 µM)
Acinetobacter baumannii [23]; read-out: MIC
  MIC: 0.25 to 32 µg/mL (≈ 0.632 to 80.9 µM)
Acinetobacter baumannii [24]
  MIC50: 2 µg/mL (≈ 5.06 µM)
  MIC90: 16 µg/mL (≈ 40.5 µM)
Acinetobacter baumannii [24]; read-out: MIC
  MIC: 0.25 to 32 µg/mL (≈ 0.632 to 80.9 µM)

## Cn1c(CNC2(C)CCC2)cc2cc3c(cc21)OCCc1c-3[nH]c(=O)c(C(=O)O)c1O
Escherichia coli [1]
  MIC: 0.5 µg/mL (≈ 1.18 µM)
Escherichia coli [2]
  MIC: 1 µg/mL (≈ 2.36 µM)
Escherichia coli [3]
  MIC: 0.78 µg/mL (≈ 1.84 µM)
Acinetobacter baumannii [4]
  MIC: 0.5 µg/mL (≈ 1.18 µM)
Acinetobacter baumannii [5]
  MIC: 0.5 µg/mL (≈ 1.18 µM)
Klebsiella pneumoniae
  MIC: 1 µg/mL (≈ 2.36 µM)
Escherichia coli [6]
  MIC: 3.9 µg/mL
Escherichia coli [7]
  Ratio: 2 - 4
Mus musculus [8]
  beta t1/2: 3.3 h
Mus musculus [9]
  AUC: 4420 ng·h/mL
Mus musculus [10]
  Vdss: 13 L/kg
[11]
  bioavailability: 50%
[12]
  Fu: 0.15
Escherichia coli [13]
  survival at 20 mg/kg: 67%
Escherichia coli [14]
  MIC50: 0.5 µg/mL (≈ 1.18 µM)
  MIC90: 1 µg/mL (≈ 2.36 µM)
  MIC: 0.12 to 1 µg/mL (≈ 0.283 to 2.36 µM)
Escherichia coli [15]
  MIC50: 0.5 µg/mL (≈ 1.18 µM)
  MIC90: 1 µg/mL (≈ 2.36 µM)
Escherichia coli [16]
  MIC50: 0.5 µg/mL (≈ 1.18 µM)
  MIC90: 1 µg/mL (≈ 2.36 µM)
  MIC: 0.12 to 1 µg/mL (≈ 0.283 to 2.36 µM)
Escherichia coli [17]
  MIC50: 0.5 µg/mL (≈ 1.18 µM)
  MIC90: 1 µg/mL (≈ 2.36 µM)
  MIC: 0.12 to 1 µg/mL (≈ 0.283 to 2.36 µM)
Escherichia coli [18]
  MIC50: 0.5 µg/mL (≈ 1.18 µM)
  MIC90: 1 µg/mL (≈ 2.36 µM)
  MIC: 0.12 to 1 µg/mL (≈ 0.283 to 2.36 µM)
Acinetobacter baumannii [19]
  MIC50: 1 µg/mL (≈ 2.36 µM)
  MIC90: 8 µg/mL (≈ 18.9 µM)
Acinetobacter baumannii [20]
  MIC50: 1 µg/mL (≈ 2.36 µM)
  MIC90: 8 µg/mL (≈ 18.9 µM)
Acinetobacter baumannii [21]
  MIC50: 1 µg/mL (≈ 2.36 µM)
  MIC90: 8 µg/mL (≈ 18.9 µM)
Acinetobacter baumannii [22]
  MIC50: 1 µg/mL (≈ 2.36 µM)
  MIC90: 8 µg/mL (≈ 18.9 µM)
Acinetobacter baumannii [23]
  MIC50: 1 µg/mL (≈ 2.36 µM)
  MIC90: 8 µg/mL (≈ 18.9 µM)
Acinetobacter baumannii [24]
  MIC50: 1 µg/mL (≈ 2.36 µM)
  MIC90: 8 µg/mL (≈ 18.9 µM)

## O=C(O)c1cn(C2CC2)c2cc(N3CCNCC3)c(F)cc2c1=O [CIPROFLOXACIN]
[25]
  IC50: 190 nM
Escherichia coli [26]
  Activity: Dose-dependent effect
Acinetobacter baumannii [27]
  Activity: Dose-dependent effect
